Data reported in ChEMBL document CHEMBL1140997 (Bioorg Med Chem, 2009).

How the values were obtained:
[1] = molecular target: Prostaglandin G/H synthase 1 (Homo sapiens, UniProt P23219); experiment: Inhibition of COX1
Method in brief: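 Reaction in 100 mM Tris-HCl pH 8.0 containing 1 µM heme, 500 µM phenol and 300 µM epinephrine, with enough COX-1 to make 150 ng/ml PGE2. Started with arachidonic acid (10 µM final), 10 min at room temperature, stopped into indomethacin. PGE2 measured by ELISA against a PGE2 standard curve. Values are % of solvent control; IC50 from four serial dilutions, mean of two experiments.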

[2] = Inhibition of TNFalpha induced NF-kappaB activation in human 293 cells after 24 hrs by luciferase reporter gene assay; assay type: cell-based; conditions: HEK293, 24 h
Method in brief: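 Cells incubated 24 h with TNFα (20 ng/ml) and test compounds, PBS-washed, lysed 10 min, luciferase read. Screen at 20 µg/ml; active compounds then run as dose-response in duplicate. Values are % of TNFα-treated control; IC50 from five serial dilutions, mean of two experiments.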

[3] = molecular target: T1, Prostaglandin G/H synthase 2 (Homo sapiens, UniProt P35354); experiment: Inhibition of COX2
T1 sequence (P35354 whole entry): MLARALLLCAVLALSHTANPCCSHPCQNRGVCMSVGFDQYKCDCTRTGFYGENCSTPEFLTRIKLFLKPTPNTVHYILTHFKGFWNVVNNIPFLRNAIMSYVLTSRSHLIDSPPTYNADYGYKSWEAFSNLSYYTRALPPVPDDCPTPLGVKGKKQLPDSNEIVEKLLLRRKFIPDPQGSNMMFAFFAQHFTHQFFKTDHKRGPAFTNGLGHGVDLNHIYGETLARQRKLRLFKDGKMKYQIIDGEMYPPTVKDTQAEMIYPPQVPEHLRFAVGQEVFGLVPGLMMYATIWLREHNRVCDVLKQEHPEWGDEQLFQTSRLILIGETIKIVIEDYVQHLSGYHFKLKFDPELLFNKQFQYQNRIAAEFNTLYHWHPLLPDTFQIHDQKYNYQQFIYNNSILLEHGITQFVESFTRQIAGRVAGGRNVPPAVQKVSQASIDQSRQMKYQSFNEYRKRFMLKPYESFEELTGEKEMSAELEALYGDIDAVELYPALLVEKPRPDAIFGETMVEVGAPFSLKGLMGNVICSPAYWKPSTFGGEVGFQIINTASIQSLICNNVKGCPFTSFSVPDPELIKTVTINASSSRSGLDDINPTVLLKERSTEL

Sequence of Prostaglandin G/H synthase 1 (P23219 whole entry): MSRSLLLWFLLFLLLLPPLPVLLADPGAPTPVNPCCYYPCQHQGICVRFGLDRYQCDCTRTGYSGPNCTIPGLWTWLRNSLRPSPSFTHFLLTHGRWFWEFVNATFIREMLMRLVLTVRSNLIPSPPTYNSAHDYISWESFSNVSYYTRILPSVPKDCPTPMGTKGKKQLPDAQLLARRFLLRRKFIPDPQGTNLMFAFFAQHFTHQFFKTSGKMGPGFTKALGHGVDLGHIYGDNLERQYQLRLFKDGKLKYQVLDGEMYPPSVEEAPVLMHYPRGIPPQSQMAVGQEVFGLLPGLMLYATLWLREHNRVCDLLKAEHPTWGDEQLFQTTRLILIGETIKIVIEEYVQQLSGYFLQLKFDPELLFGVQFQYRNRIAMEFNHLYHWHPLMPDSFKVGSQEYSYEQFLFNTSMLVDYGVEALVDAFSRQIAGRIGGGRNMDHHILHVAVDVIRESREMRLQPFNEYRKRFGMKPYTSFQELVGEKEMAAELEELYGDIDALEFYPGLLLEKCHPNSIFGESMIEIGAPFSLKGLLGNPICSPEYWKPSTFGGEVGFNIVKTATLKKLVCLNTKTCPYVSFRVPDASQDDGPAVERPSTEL

IC50 [1] [µM] | IC50 [2] [µM] | IC50 [3] [µM] | Compound
5.3 | 39.2 |  | C/C(=C\c1cc(O)cc(O)c1)c1ccc(Cl)cc1
 | 12.7 |  | Oc1ccc(/C=C/c2ccc(O)c(O)c2)cc1
 | 52 |  | COc1ccc(/C=C/c2ccc(OC)c(OC)c2)cc1
2.2 |  | 31.6 | O=[N+]([O-])c1ccc(/C=C/c2cc(O)cc(O)c2)cc1
 | 27.1 |  | COc1ccc(/C(C)=C/c2cc(OC)cc(OC)c2)cc1
10.6 |  | 12.8 | COc1ccc(/C=C(\C)c2cc(O)cc(O)c2)cc1OC
 | 34.7 |  | COc1ccc(/C=C/c2ccc(N(C)C)cc2)cc1OC
0.17 |  | 3.3 | CC/C(=C\c1cc(O)cc(O)c1)c1ccc2ccccc2c1
18.4 |  |  | Oc1cc(O)cc(/C=C/c2ccc3ccccc3c2)c1
 | 17.3 |  | COc1cccc(/C=C/c2ccc(OC)c(OC)c2)c1
 | 37.8 |  | COc1ccc(/C(=C/c2cc(OC)cc(OC)c2)C(F)(F)F)cc1
7.4 |  | 2.2 | CC/C(=C\c1ccc(N(C)C)cc1)c1cc(O)cc(O)c1
 | 17.9 |  | Oc1ccc(/C=C/c2ccc(F)cc2)cc1O
 | 27.2 |  | CC/C(=C\c1cc(OC)cc(OC)c1)c1ccc(OC)c(OC)c1
 | 42.3 |  | C/C(=C\c1ccc2ccccc2c1)c1cc(O)cc(O)c1
 | 6.91 |  | Oc1ccc(/C=C/c2ccc3ccccc3c2)cc1O
 | 48.2 |  | COc1ccc(/C(C)=C/c2ccc3ccccc3c2)cc1
 | 21.3 |  | C/C(=C\c1ccc(O)c(O)c1)c1ccc(O)cc1
29.7 | 12.9 |  | Oc1cc(O)cc(/C=C/c2ccc(C(F)(F)F)cc2)c1
0.99 |  |  | CC/C(=C\c1ccc(C(F)(F)F)cc1)c1cc(O)cc(O)c1
51.3 | 52.1 |  | Oc1cc(O)cc(/C=C/c2ccc(F)cc2)c1
3.5 | 25.7 | 17.7 | CC/C(=C\c1cc(O)cc(O)c1)c1cccc(F)c1
0.97 | 34.2 |  | C/C(=C\c1cc(O)cc(O)c1)c1ccc(C(F)(F)F)cc1
 | 12.2 |  | COc1ccc(/C=C/c2ccc(O)c(O)c2)cc1
 | 16.1 |  | Oc1ccc(/C=C/c2cc(O)cc(O)c2)cc1 [RESVERATROL]
 | 25.5 |  | COc1ccc(/C=C(/c2cccc(C(F)(F)F)c2)C(F)(F)F)cc1OC
12.4 | 35.2 | 16 | COc1ccc(/C(C)=C/c2cc(O)cc(O)c2)cc1

IC50 [1] [µM] | IC50 [2] [µM] | IC50 [3] [µM] | Compound
 | 37.5 |  | COc1cc(/C=C/c2ccc(F)cc2)cc(OC)c1
 | 37.5 |  | C/C(=C\c1ccc(O)c(O)c1)c1ccc(Cl)cc1
11.5 | 10.3 |  | Oc1ccc(/C=C/c2cccc(F)c2)cc1O
 | 18.8 |  | COc1cc(/C=C/c2ccc3ccccc3c2)cc(OC)c1
10.7 |  | 1.74 | C/C(=C\c1ccc(N(C)C)cc1)c1cc(O)cc(O)c1
30.5 |  | 14.8 | CC/C(=C\c1cc(O)cc(O)c1)c1ccc(N(C)C)cc1
1.9 | 26.2 | 1.78 | C/C(=C\c1ccc(O)cc1)c1cc(O)cc(O)c1
 | 31.9 |  | COc1cc(/C=C(/c2cccc(C(F)(F)F)c2)C(F)(F)F)cc(OC)c1
10 |  | 5.94 | COc1cc(/C=C/c2ccc([N+](=O)[O-])cc2)cc(OC)c1
5.4 |  |  | CC/C(=C\c1cccc(F)c1)c1cc(O)cc(O)c1
36.3 |  | 0.47 | C/C(=C\c1ccc(C(F)(F)F)cc1)c1ccc(O)cc1
4.9 |  | 2.54 | C/C(=C\c1cc(O)cc(O)c1)c1cccc(F)c1
10.9 |  |  | C/C(=C\c1ccc(C(F)(F)F)cc1)c1cc(O)cc(O)c1
 |  | 1.74 | C/C(=C\c1ccc(C(F)(F)F)cc1)c1ccc(O)c(O)c1
7.8 |  |  | COc1ccc(/C=C(/c2cc(OC)cc(OC)c2)C(F)(F)F)cc1
0.7 | 19.5 | 0.82 | COc1cc(/C=C/c2ccc(O)cc2)cc(OC)c1 [PTEROSTILBENE]
3 | 39 |  | COc1cc(/C=C(/c2ccc(F)cc2)C(F)(F)F)cc(OC)c1
17.8 |  |  | CN(C)c1ccc(/C=C/c2cc(O)cc(O)c2)cc1
16.5 |  | 0.82 | Oc1cc(O)cc(/C=C/c2cccc(F)c2)c1
11.4 | 13.1 |  | COc1ccc(/C(C)=C/c2cc(O)cc(O)c2)cc1OC
9.7 |  |  | CC/C(=C\c1ccc(OC)c(OC)c1)c1cc(O)cc(O)c1
3.2 | 38.8 |  | COc1ccc(/C=C/c2cccc(F)c2)cc1OC
1.9 |  | 1.57 | C/C(=C\c1cc(O)cc(O)c1)c1ccc(O)cc1
11.6 | 38.3 |  | CC/C(=C\c1cc(O)cc(O)c1)c1ccc(Cl)cc1
10.5 |  |  | C/C(=C\c1cccc(F)c1)c1cc(O)cc(O)c1
32.6 |  |  | COc1cc(/C=C(\C)c2ccc(C(F)(F)F)cc2)cc(OC)c1
 | 14.8 |  | Oc1ccc(/C=C/c2ccc(C(F)(F)F)cc2)cc1O

Compound | IC50 [1] [µM] | IC50 [2] [µM] | IC50 [3] [µM]
COc1ccc(/C=C/c2cc(OC)cc(OC)c2)cc1 [TRISMETHOXYRESVERATROL] |  | 28.3 | 
COc1ccc(/C=C/c2cc(O)cc(O)c2)cc1 [RESVERATROL 4'-METHYL ETHER] | 25.8 |  | 19.6
